Legend:
[1] = Cmax in chronic SCW-induced arthritis Lewis rat model plasma at ED80 concentration; type: ADME, cell-free
Summary of the method: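 Female Lewis rats (125-140 g) received a single i.p. streptococcal cell wall injection. Animals showing the acute phase were pooled, 4-8 per group over three experiments. Dosing was oral gavage b.i.d., days 10-21, in methylcellulose-Tween-20 vehicle. Hind paw volume was read by displacement plethysmometer on day 21, as % inhibition of swelling. Plasma was sampled up to 11 h after the last dose, 3 rats per dose. ED values came from fitted curves.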

[2] = molecular target: T1, MAP kinase-activated protein kinase 2 (Homo sapiens, UniProt P49137); experiment: Binding affinity to recombinant N-terminal truncated MK2 (45 to 371 residues) (unknown origin) expressed in Escherichia coli assessed as inhibition constant measured after 15 mins by surface plasmon resonance spectroscopy analysis
T1 sequence (P49137 whole entry, the tested form may be a part): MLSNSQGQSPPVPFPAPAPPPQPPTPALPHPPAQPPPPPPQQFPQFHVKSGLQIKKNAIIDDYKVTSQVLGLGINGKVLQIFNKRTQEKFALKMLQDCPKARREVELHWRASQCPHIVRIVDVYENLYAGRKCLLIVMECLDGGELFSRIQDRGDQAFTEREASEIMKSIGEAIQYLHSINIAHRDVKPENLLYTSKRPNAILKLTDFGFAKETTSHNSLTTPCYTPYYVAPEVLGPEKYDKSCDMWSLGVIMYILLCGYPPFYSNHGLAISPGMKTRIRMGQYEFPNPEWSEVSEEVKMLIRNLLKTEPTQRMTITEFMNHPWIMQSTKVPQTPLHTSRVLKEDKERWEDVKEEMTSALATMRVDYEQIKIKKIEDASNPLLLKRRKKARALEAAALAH

[3] = molecular target: T1, MAP kinase-activated protein kinase 2; experiment: Binding affinity to recombinant N-terminal truncated MK2 (45 to 371 residues) (unknown origin) expressed in Escherichia coli assessed as dissociation constant measured after 15 mins by surface plasmon resonance spectroscopy analysis
Summary of the method: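 SPR on biotinylated MK2 captured on a streptavidin-coated CM5 chip, at 25°C. Running buffer was 10 mM HEPES, 150 mM NaCl, 0.005% P20, flowing at 60 μl/min. Compound at 1-100 nM was injected for 4 min, then dissociation was followed for 15 min. Real-time binding kinetics were recorded.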

[4] = Inhibition of recombinant 6 his tagged N/C-terminal MSK1 (367 to 802 residues)/MSK2 (351 to 772 residues) (unknown origin) expressed in baculovirus infected Sf9 insect cells using KKKALSRQLSVAA as substrate incubated for 1 hr followed by substrate addition in presence of ATP; parameters: species or system Homo sapiens
Summary of the method: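 MAPKAP family kinases were activated by p38α (1:50 molar, 250 μM ATP, 1 h, 30°C). Assays ran in 20 mM HEPES pH 7.5, 10 mM MgCl2, 1 mM DTT, 0.01% BSA, 0.0005% Tween-20, at MgATP fixed at each enzyme's Km(app). The 33P-labelled product peptide was separated by ion exchange. Duplicate experiments. MSK1 (367-802) and MSK2 (351-772) were N-terminal 6xHis constructs from Sf9 cells.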

[5] = Inhibition of AMPK (unknown origin); parameters: species or system Homo sapiens
[6] = molecular target: T2, Phosphorylase b kinase gamma catalytic chain, liver/testis isoform (Homo sapiens, UniProt P15735); experiment: Inhibition of PhKgamma2 (unknown origin)
T2 sequence (P15735 whole entry): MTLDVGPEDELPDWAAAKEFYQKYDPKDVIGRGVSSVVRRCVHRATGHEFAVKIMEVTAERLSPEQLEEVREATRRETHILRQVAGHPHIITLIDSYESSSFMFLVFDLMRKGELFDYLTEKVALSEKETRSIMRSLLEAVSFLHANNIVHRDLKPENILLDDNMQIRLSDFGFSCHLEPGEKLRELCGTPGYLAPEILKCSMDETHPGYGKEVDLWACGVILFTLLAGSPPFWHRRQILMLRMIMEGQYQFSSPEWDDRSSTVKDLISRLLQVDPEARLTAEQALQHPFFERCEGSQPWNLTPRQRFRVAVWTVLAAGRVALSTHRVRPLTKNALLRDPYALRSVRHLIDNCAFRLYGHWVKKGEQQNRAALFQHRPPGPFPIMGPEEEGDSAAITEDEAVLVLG
Summary of the method: (§1)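 Kinase panel: 200 kinases were first screened at 1 μM inhibitor for percent inhibition. Those above 50% inhibition were then titrated for IC50. MgATP was fixed at the Km(app) determined for each enzyme.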

[7] = molecular target: Cyclin-dependent kinase 5/CDK5 activator 1 (Homo sapiens, UniProt Q00535); experiment: Inhibition of CDK5/p35 (unknown origin); type: protein-complex assay; summary of the method: as §1
Sequence of Cyclin-dependent kinase 5/CDK5 activator 1 (Q00535 whole entry): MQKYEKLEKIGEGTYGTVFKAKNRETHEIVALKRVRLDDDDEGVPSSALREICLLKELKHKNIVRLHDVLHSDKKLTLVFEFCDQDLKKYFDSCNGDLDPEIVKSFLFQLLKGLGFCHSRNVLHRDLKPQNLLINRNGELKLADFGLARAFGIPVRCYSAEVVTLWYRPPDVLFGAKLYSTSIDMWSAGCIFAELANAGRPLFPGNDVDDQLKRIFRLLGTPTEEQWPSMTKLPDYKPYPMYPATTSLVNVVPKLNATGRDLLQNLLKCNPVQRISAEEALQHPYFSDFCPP
Sequence of Cyclin-dependent kinase 5/CDK5 activator 1 (Q15078 whole entry, further chain): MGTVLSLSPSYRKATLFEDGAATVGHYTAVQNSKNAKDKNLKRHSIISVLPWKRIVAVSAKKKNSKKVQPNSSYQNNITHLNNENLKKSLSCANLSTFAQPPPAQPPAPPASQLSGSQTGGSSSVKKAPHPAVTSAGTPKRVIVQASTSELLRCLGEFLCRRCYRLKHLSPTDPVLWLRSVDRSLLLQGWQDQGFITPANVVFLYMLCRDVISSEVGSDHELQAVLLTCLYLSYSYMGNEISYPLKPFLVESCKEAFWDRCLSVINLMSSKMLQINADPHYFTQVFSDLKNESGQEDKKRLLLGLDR

[8] = Inhibition of TNF-alpha production in LPS-induced human U-937 cells preincubated with compound for 1 hr followed by LPS induction and measured after 4 hrs by MSD analysis; type: functional, cell-based
Summary of the method: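 U937 cells were pretreated with compound for 1 h (<1% DMSO final), then stimulated with LPS 100 ng/ml at 37°C. Media TNFα was read at 4 h by MSD electrochemiluminescence. Three separate experiments in duplicate, mean ±S.E.M. IC50 by 4-parameter nonlinear regression.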

[9] = Inhibition of TNF alpha production in LPS induced human PBMC cells preincubated with compound for 1 hr followed by LPS induction and measured after 16 hrs by MSD analysis; type: functional, cell-based
[10] = Inhibition of IL-8 production in LPS induced human PBMC cells preincubated with compound for 1 hr followed by LPS induction and measured after 16 hrs by MSD analysis; type: functional, cell-based
Summary of the method: (§2)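 Human PBMCs were pretreated with compound for 1 h (<1% DMSO final), then stimulated with LPS 100 ng/ml at 37°C. Cytokines in culture media were read by MSD 4-plex: TNFα at 4 h; IL-1β, IL-6 and IL-8 at 16 h. Data are means ±S.E.M. of two independent experiments in duplicate, three donors. IC50 by 4-parameter nonlinear regression.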

[11] = Inhibition of TNFalpha production in LPS induced human Whole blood cell preincubated with compound for 1 hr followed by LPS induction and measured after 4 hrs; type: functional, cell-based
Summary of the method: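 Human whole blood was stimulated with LPS 100 ng/ml for 4 h. Plasma TNFα was read by MSD kit. Three separate experiments in duplicate, mean ±S.E.M. IC50 by 4-parameter nonlinear regression.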

[12] = Antiinflammatory activity in human PBMC cells assessed as inhibition of LPS induced TNF alpha production preincubated for 1 hr followed by LPS stimulation and measured after 16 hrs by MSD analysis; type: functional, cell-based
[13] = Antiinflammatory activity in human PBMC cells assessed as inhibition of LPS induced IL-1 beta production preincubated for 1 hr followed by LPS stimulation and measured after 16 hrs by MSD analysis; type: functional, cell-based; summary of the method: as §2
[14] = Volume of distribution at steady state in Sprague-Dawley rat measured upto 24 hrs by […] analysis; type: ADME; conditions: in vivo, read-out: Vdss
Summary of the method: (§3)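 Male Sprague-Dawley rats (275-300 g), carotid-catheterized and acclimated overnight. Dosing was i.v. at 1 mpk (n=2) in 70% saline/20% PEG-400/10% ethanol, or oral at 3 mpk (n=3) as a suspension in 0.5% HPMC/Tween. Plasma drug was measured by LC-MS/MS. Cmax and Tmax were read from individual profiles. t½ came from the terminal log-linear slope and AUC by the linear trapezoidal rule. CL = dose/AUC0-∞, Vdss = CL×MRT, F = dose-normalized AUC po/iv.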

[15] = AUC (0 to infinity) in Sprague-Dawley rat at 3 mg/kg, po measured upto 24 hrs by […] analysis; type: ADME, organism-based; conditions: in vivo; summary of the method: as §3

Cmax [1]: 28 µM
Ki [2]: 3 nM
Kd [3]: 5.9 nM
IC50 [5]: 117 nM
IC50 [6]: 528 nM
IC50 [7]: 902 nM
IC50 [8]: 159 nM
IC50 [9]: 160 nM
IC50 [10]: 2090 nM
IC50 [11]: 1970 nM
IC50 [12]: 214 nM
IC50 [13]: 2710 nM
Vd [14]: 1.5 L/kg
AUC(0-inf) [15]: 1.8 µM·h
Structure (SMILES): Cc1ccc(-c2ccc3c(ccc4sc5c(c43)NC[C@@H](C)NC5=O)n2)cn1
IC50 [4]: > 1000 nM
